ANO1 block: mouse TMEM16A channel inhibition, primary screen; normalized B-score (activity score, 25-100; higher = stronger inhibition) at 10 µM; 1.2% of 310,000 active; AID 588511; HEK293 TMEM16A/YFP iodide influx fluorescence, ionomycin;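 active means ratio plate-corrected score three or more library SD toward inhibition, starting fluorescence score within five deviations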;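 further: score derived from kinetic fluorescence span divided by baseline fluorescence per well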
Target sequence (Q8BHY3 whole entry, looked up): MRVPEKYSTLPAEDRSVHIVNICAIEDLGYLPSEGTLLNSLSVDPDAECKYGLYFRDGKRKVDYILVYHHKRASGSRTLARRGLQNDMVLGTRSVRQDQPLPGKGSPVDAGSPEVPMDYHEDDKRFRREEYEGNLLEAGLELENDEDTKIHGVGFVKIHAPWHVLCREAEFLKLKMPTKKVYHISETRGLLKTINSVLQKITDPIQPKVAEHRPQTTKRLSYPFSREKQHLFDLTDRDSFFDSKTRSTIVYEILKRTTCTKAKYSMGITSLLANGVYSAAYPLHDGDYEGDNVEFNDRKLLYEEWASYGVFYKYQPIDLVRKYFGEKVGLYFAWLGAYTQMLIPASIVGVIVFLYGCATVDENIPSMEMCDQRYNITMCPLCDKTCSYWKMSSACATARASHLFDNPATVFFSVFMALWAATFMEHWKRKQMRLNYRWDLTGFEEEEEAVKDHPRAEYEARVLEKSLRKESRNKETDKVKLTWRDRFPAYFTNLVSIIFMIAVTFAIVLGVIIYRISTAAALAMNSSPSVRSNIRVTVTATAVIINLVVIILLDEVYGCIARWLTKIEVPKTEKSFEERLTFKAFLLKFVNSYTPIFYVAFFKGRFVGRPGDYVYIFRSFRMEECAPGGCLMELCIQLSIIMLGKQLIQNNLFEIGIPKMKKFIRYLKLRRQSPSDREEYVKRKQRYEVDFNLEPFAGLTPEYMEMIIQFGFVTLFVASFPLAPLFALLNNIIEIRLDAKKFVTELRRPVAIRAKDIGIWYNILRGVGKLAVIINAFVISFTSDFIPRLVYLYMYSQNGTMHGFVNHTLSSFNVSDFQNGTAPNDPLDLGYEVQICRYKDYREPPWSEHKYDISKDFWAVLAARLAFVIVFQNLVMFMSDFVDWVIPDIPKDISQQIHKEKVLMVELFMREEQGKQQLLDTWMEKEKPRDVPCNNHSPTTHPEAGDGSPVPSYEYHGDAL
IMP-1 inhibitor: inhibitors of Pseudomonas aeruginosa IMP-1 metallo-beta-lactamase; purified IMP-1, nitrocefin hydrolysis, epi-absorbance fluorescence; inhibition, % at 5.6 µM; 0.45% of 290,000 active; AID 1556;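 active means inhibition above the mean plus 3 SD of all compounds in the same screening run, cut at about 4.5% in these data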
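System – purified recombinant IMP-1 beta-lactamase · Input – IMP-1 dispensed at 0.2 nM · Timing – 15 min preincubation plus 25 min reaction at 25 °C · Signal – Epi-absorbance fluorescence, 480 nm excitation, 530 nm emission · Measure – percent IMP-1 inhibition derived from blank-referenced optical density · Controls – Enzyme-plus-DMSO low control, enzyme-free DMSO high control · Replication – singlicate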
CHT inh: human CHT choline transport inhibition; Q9GZV3; CHT-expressing cells, membrane potential dye, choline response; hits give low values; B-score at 10 µM; 0.86% of 310,000 active;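 active means B-score over 3 SD under the library average, and starting fluorescence ratio not unusually high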;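 further: choline stimulus applied at its EC90 after an EC20 pre-addition; B-score computed on integrated fluorescence ratio after choline addition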
TMEM16A act: activators or potentiators of mouse TMEM16A chloride channel; B-score at 10 µM; HEK293 TMEM16A/YFP-H148Q/I152L, iodide quench fluorescence; hits give low values; 0.3% of 340,000 active; AID 623877; Q8BHY3;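 active means fluorescence-ratio B-score plate-corrected deviation score at least 3 library SD below zero, with starting fluorescence score within 5 deviations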;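 further: channel opened by trigger with iodide after compound preincubation; score built on the fluorescence ratio of max minus min over baseline; more negative score means more quench and so TMEM16A activation or potentiation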
VIM-2 inhibitor: blocks Pseudomonas aeruginosa VIM-2 metallo-beta-lactamase; purified VIM-2, nitrocefin hydrolysis, epi-absorbance fluorescence; inhibition, % at 5.6 µM; 0.89% of 290,000 active; AID 1527;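 active means inhibition above the mean of all tested compounds plus 3 SD, cutoff set per screening run, cut at about 7.5% in these data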;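 further: red hydrolysis product quenches plate fluorescence so inhibitors raise well fluorescence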
CHT PAM: human CHT allosteric activation; 0.49% of 310,000 active; CHT-expressing cells, membrane potential dye, choline EC20; hits give high values; LV-AA mutant CHT in HEK293 cells; B-score at 10 µM; Q9GZV3;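 active means initial fluorescence not abnormally high and integrated response B-score, plate-corrected, over 3 SD above library mean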
CHT block conf: confirmation of human choline transporter CHT inhibitors; shares compounds with CHT inh; CHT-expressing cells, choline membrane potential dye; LV-to-AA substituted CHT, HEK293 cells; CHT activity remaining % of control (hits give low values), % at 10 µM; 70% of 2,400 active;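 active means choline transporter activity left, mean of duplicates at 10 µM, below buffer-only control mean minus 3 SD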;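 further: depolarization triggered by choline at its EC90 following an EC20 pre-addition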
HEK293 MPD ctr: counter-screen for CHT inhibitors: effect in parental HEK293 cells; shares compounds with CHT inh; membrane potential dye, choline response; active = decrease or increase beyond buffer ±3SD; membrane potential ratio readout (active if shifted either direction beyond buffer ±3SD; no single direction) at 10 µM; 4% of 2,400 active;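 further: parental cells lack the transporter so any hit is non-specific; ratio is peak minus trough fluorescence over baseline after EC90 choline challenge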
Numbers stand for hits; n = inactive; x = no result given. A selection: hits, their analogues and other compounds. The true share with any hit is near 3.4%.

SMILES | ANO1 block | IMP-1 inhibitor | CHT inh | TMEM16A act | VIM-2 inhibitor | CHT PAM | CHT block conf | HEK293 MPD ctr
COc1ccc(NC(=O)N2CCC(n3cnc4ccccc43)CC2)cc1 | n | n | -5.81 | n | n | n | 37.5% | n
Brc1cccc(C=Nc2cccc3ncccc23)c1 | n | x | n | n | x | n | x | x
Cc1ccc(CNC(=O)c2cc3c(=O)n(C)c4ccccc4c3n2C)cc1 | n | n | n | n | n | n | x | x
CCn1c(SCc2nc(-c3ccccc3)no2)nnc1-c1ccco1 | n | n | -5.19 | n | n | n | 54.9% | n
COc1cc2c(cc1OC)C(c1ccccc1)N(C(=O)c1ccccc1)CC2 (configuration not stated) | n | n | n | n | n | n | x | x
O=C(CSc1nnc(COc2ccccc2Cl)o1)Nc1ccccc1 | x | x | x | n | x | x | x | x
COc1cc(/C=C2\S/C(=N/S(=O)(=O)c3ccccc3)NC2=O)c([N+](=O)[O-])cc1OC | n | n | -8.18 | n | n | n | 52.8% | n
CC(C)C(=O)Nc1ccc(NC(=O)c2cccc3c(Br)cccc23)cc1 | n | n | n | n | n | n | x | x
COc1ccc(C(=O)NC2CCCCC2)cc1OC1CCN(C(C)C)CC1 | n | n | -7.7 | n | n | n | 9.8% | n
COc1cc(OC)c(C(=O)N(CCc2ccccc2)Cc2ccccc2)cc1OC | n | n | n | n | n | n | x | x
O=C(NC1CCCC1)C1CCN(C(=O)c2ccccc2Cl)CC1 | n | n | n | n | n | n | x | x
O=C(CCCN1C(=O)c2cccc3cccc(c23)C1=O)NCc1ccco1 | n | n | n | n | n | n | x | x
CCSc1nnc(NC(=O)C(C(F)(F)F)C(F)(F)F)s1 | n | n | n | n | n | n | x | x
CC(C)OC(=O)c1ccc2nc3ccccc3nc2c1 | n | n | n | n | n | n | x | x
CCOC(=O)c1cnc2c(C(F)(F)F)cccc2c1N1CCOCC1 | n | n | -5.79 | n | n | n | 52.1% | n
Cn1c(=O)cc(OCC(=O)NCCC2=CCCCC2)c2ccccc21 | n | n | n | n | n | n | x | x
COc1ccc(C(=O)N2CCCC(O)C2)cc1OC1CCN(C(C)C)CC1 (configuration not stated) | n | n | -7.1 | n | n | n | 62% | n
CC1=C(C(=O)OCC(Cl)(Cl)Cl)N2C(=O)C(NC(=O)Cc3ccccc3)C2SC1 (configuration not stated) | n | n | -12 | n | n | n | n | n
Cc1ccc(C(=O)OCC(=O)NC2CC2)cc1S(=O)(=O)N1CCOCC1 | x | x | x | n | x | x | x | x
Fc1cccc(Cc2noc(CN3CCC(c4ccncc4)CC3)n2)c1 | n | n | -5.6 | n | n | n | 30% | n
Cc1cccc(NC(=O)CN2C(=O)S/C(=C\c3ccc(O)c([N+](=O)[O-])c3)C2=O)c1 | n | n | n | n | n | n | x | x
O=C(CC1C(=O)NCCN1C(=O)Nc1ccccc1)Nc1cc(Cl)cc(Cl)c1 (configuration not stated) | n | n | -5 | n | n | n | 16% | n
CCCOc1ccc(C(CC(=O)O)NC(=O)CC(c2ccccc2)c2ccccc2)cc1 (configuration not stated) | n | n | -6.8 | n | n | n | 24% | n
Cc1ccc(C(=O)Nc2cccc(C(F)(F)F)c2)cc1NC(=O)c1csc(-c2ccncc2)n1 | n | x | -8 | n | x | n | 25% | n
O=C(c1nn(-c2ccccc2)c(=O)c2ccccc12)N1CCN(c2ccccn2)CC1 | n | n | -6 | n | n | n | n | n
SMILES | ANO1 block | IMP-1 inhibitor | CHT inh | TMEM16A act | VIM-2 inhibitor | CHT PAM | CHT block conf | HEK293 MPD ctr
c1ccc(-c2nc(NCc3ccco3)c3oc4ccccc4c3n2)cc1 | n | n | n | n | n | n | x | x
Cc1ccc(S(=O)(=O)Nc2cccc(S(=O)(=O)Nc3ccccc3C(=O)O)c2)c(C)c1 | x | x | x | n | x | x | x | x
N#Cc1c(NCCN)nc(-c2ccccc2)c2c1CCCC2 | n | n | -6.28 | n | n | n | 39.6% | n
Cc1nn(-c2ccccc2)c(C)c1NC(=O)COc1ccc2ccccc2c1 | n | n | n | n | n | n | x | x
CCOC(=O)c1sc(NC(=O)CCN2C(=O)c3cccc([N+](=O)[O-])c3C2=O)c(C(=O)OCC)c1C | n | n | -7.4 | n | n | n | 56% | n
COC(=O)Cn1c(CN2CCN(c3ccc(F)cc3)CC2)nc2c1c(=O)n(C)c(=O)n2C | n | x | -11 | n | x | n | -12% | n
O=C(NCCCN1CCCCCC1)c1ccc2c(Cl)c3c(nc2c1)CCCC3 | n | n | n | n | n | n | x | x
CCc1ccc(C(C(=O)NCc2ccc(F)cc2)N(C(=O)c2csnn2)C2CC2)cc1 (configuration not stated) | n | n | n | n | n | n | x | x
CCOc1ccc(S(=O)(=O)Nc2ccccc2C(=O)N2CCOCC2)cc1 | n | n | n | n | n | n | x | x
Cc1ccccc1-n1nnnc1SCC(=O)NNC(=O)c1ccc(NC(=O)CC#N)cc1 | x | x | x | n | x | x | x | x
Cc1ccc(SCC(=O)NNC(=O)CCS(=O)(=O)c2ccccc2)cc1 | x | x | x | n | x | x | x | x
CCc1ccc2oc(=O)cc(CN3CCCCC3)c2c1 | n | n | n | n | n | n | x | x
Fc1ccc(-c2nc3c(-c4ccc(F)cc4)cnn3cc2CCN2CCOCC2)cc1 | n | n | -6.6 | n | n | n | 59% | n
COc1ccc(N(CCCN2C(=O)c3cccc4cccc(c34)C2=O)C(=O)c2ccncc2)cc1 | n | n | -5.8 | n | n | n | 69% | n
O=[N+]([O-])c1cc([N+](=O)[O-])c2nonc2c1Nc1ccc(O)cc1 | n | n | n | n | n | n | x | x
COCCn1c(CN2CCN(c3cccc(Cl)c3)CC2)nc2c1c(=O)n(C)c(=O)n2C | n | n | -7.3 | n | n | n | -5.6% | n
Cc1sc2ncnc(Sc3ccccc3C(=O)O)c2c1C | n | n | n | n | n | n | x | x

Assay outcomes from PubChem BioAssay.
